# Screens (PubChem BioAssay)
# Compounds with a hit are over-represented: about 2.9% of the library has one in this group of screens.
# C2C12 statin – suppressors of simvastatin-induced myotoxicity in C2C12 myotubes. ATP luminescence, 48 h; scaled: DMSO 0, geranylgeraniol control 100. rescue of ATP level, % at 7.49 µM. 330,000 compounds, 0.78% hits;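 active means mean ATP rescue above about 67%, or every replicate alone reaching that limit, limit read from the data, passing the limit was not always enough; inconclusive means no clear call, values can overlap the other calls; inactive means mean under the limit and some replicate under it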;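 further: myotubes were challenged with 10 µM simvastatin during compound exposure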
# PGC1a acetyl inh – modulators of PGC1a acetylation | U2OS PGC1a acetylation, AlphaScreen anti-acetyl-lysine; with virally co-expressed GCN5 acetyltransferase | inhibition, % at 15.6 µM | 350,000 compounds, 0.17% hits | AID 651687;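 active means every replicate shows inhibition of at least 40%; inconclusive means mean inhibition at least 40% but some replicate below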
# S100A4 MyoIIA – blocks human S100A4 binding to myosin IIA peptide | S100A4/TAMRA-MyoIIA peptide fluorescence polarization | inhibition, % at 10.7 µM | 360,000 compounds, 0.14% hits | AID 652163;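 active means mean inhibition of at least 70% across replicates, with every replicate also reaching that level; inconclusive means mean inhibition reaches 70% but some replicates fall short; inactive means mean inhibition below 70%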
# Target sequence (P26447 whole entry, looked up): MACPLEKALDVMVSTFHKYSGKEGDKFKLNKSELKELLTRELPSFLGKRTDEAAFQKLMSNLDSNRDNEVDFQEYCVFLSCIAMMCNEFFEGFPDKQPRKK
#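 Material: S100A4 monomer (human). Medium: Calcium-containing HEPES buffer, pH 7.2. Probe or stimulus: labelled myosin peptide probe, 5 nM. Compound dosing: one concentration per compound. Timing: polarization read 5 min after assay mix addition, stable 5–60 min. Benchmarks: DMSO as neutral control, TFP as positive control.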
# DENV2 CPE – inhibitors of DENV2 cytopathic effect; 350,000 compounds, 1.7% hits; AID 651640; DENV2-infected cells, cytopathic effect rescue, plate reader; CPE inhibition, % at 9.99 µM; in the data active means CPE inhibition above about 20%, passing the limit was not always enough; inconclusive means no clear call, values can overlap the other calls; tested in BHK-21 cells
# SIRT5 block – inhibitors of human sirtuin-5 desuccinylase | Purified SirT5, succinyl-peptide AMC, trypsin-coupled fluorescence | 330,000 compounds, 1.1% hits | inhibition, % at 15 µM; in the data active means inhibition above about 15%; inconclusive means no clear call, values can overlap the other calls
# Target sequence (Q9NXA8 whole entry, looked up): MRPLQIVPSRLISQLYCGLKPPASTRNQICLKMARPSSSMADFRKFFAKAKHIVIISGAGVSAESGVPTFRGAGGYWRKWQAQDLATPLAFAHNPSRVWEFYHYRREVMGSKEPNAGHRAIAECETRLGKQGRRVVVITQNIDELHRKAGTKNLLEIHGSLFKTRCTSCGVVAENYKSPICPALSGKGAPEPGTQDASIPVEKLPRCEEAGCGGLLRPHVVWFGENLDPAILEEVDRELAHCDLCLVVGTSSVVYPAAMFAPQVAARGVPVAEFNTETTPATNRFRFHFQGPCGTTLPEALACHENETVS
# A number is an active result; i = inactive; ? = inconclusive; nt = no result shown; ! = not active in a repeat.
SMILES,C2C12 statin,PGC1a acetyl inh,S100A4 MyoIIA,DENV2 CPE,SIRT5 block
C/C=C/c1ccc([C@@H]2[C@@H](CO)N(C(C)=O)C23CN(C(=O)c2ccccc2)C3)cc1,nt,i,i,i,i
COc1cccc(-c2ccc(C3[C@@H]4CN(S(=O)(=O)c5cccc(OC)c5)C[C@H]3N4)cc2)c1 (stereo partly specified),nt,i,i,i,i
COc1ccc2c3c(n(C)c2c1)[C@H](CO)N(C(=O)C1CC1)CC31CCN(C(=O)CN(C)C)CC1,nt,i,i,i,i
COc1ccc(NC(=O)N(C)C[C@H]2Oc3ccc(NC(=O)Nc4ccc(F)cc4)cc3C(=O)N([C@H](C)CO)C[C@H]2C)cc1,i,i,i,i,i
CS(=O)(=O)N1CC2(C1)[C@@H](c1ccccc1)[C@@H](CO)N2CCC(F)(F)F,nt,i,i,20,i
N=C1/C(=C/c2ccco2)C(=O)N=C2SC(CC(=O)N3CCCC3)=NN12,i,i,i,i,19.5
COc1ccc(C2=NN(CCC(=O)NC3CCC(C)CC3)C(=O)CC2)cc1 (stereo unspecified),i,i,88,i,i
CC(C)NC(=O)N1[C@H](CO)[C@@H](c2ccccc2)C12CN(C(=O)Cc1cccnc1)C2,nt,i,i,31,i
C[C@H]1CN([C@@H](C)CO)C(=O)c2c(c3ccccc3n2C)-c2ccccc2CO[C@H]1CN(C)Cc1cccnc1,i,i,i,i,i
Oc1ccc(C=NNc2nc3ccccc3s2)c(O)c1,117.4,i,i,i,nt
Cc1ccc(S(=O)(=O)N(C)C[C@@H]2Oc3ccc(NC(=O)c4ccncc4)cc3C(=O)N([C@H](C)CO)C[C@H]2C)cc1,i,i,i,31,i
CO[C@@H]1CC[C@@H]2CCN(C)C(=O)C[C@H](c3ccccc3)CN(C)C(=O)c3cc(C#N)ccc3OC[C@@H]1O2,i,nt,nt,nt,nt
C[C@H]1CN([C@@H](C)CO)C(=O)c2cccc(NC(=O)CCCCCC(=O)Nc3ccccc3N)c2O[C@H]1CN(C)Cc1ccc(Oc2ccccc2)cc1,nt,i,i,?,i
COc1ccc(N=C2SCC(c3ccc([N+](=O)[O-])cc3)=NN2CCO)cc1,nt,i,i,i,i
COc1ccc(S(=O)(=O)Nc2ccc3c(c2)C(=O)N([C@@H](C)CO)C[C@@H](C)[C@@H](CN(C)Cc2ccc4c(c2)OCO4)OCCCC[C@@H](C)O3)cc1,i,i,i,i,i
CC(=O)c1ccc(-c2ccc(/C=C(/Sc3n[nH]c(C)n3)C(=O)O)o2)cc1,nt,i,i,i,i
COc1ccc(NC(=O)Nc2ccc3c(c2)[C@H]2C[C@H](CC(=O)N4CCCCC4)O[C@H](CO)[C@H]2O3)cc1,i,i,i,i,i
COc1ccc(C#Cc2cnc3c(c2)C(=O)N([C@@H](C)CO)C[C@@H](C)[C@H](CN(C)C(=O)Nc2cccc(OC)c2)O3)cc1,112,i,nt,nt,nt
CN(c1ccccc1)c1ccc(/C=C(/CCC(=O)O)c2nc3ccccc3s2)cc1[N+](=O)[O-],nt,nt,i,i,18
CCC(=O)N1C[C@H](C)[C@@H](OC)CN(C)C(=O)c2ccc(NC(=O)c3ccc(F)cc3)cc2OC[C@@H]1C,nt,i,i,i,i
Oc1ccccc1C=NNc1nc2ccccc2s1,i,i,i,i,i
COc1ccc(-c2ccc([C@@H]3[C@@H](CO)N(C(=O)NC4CCCC4)[C@H]3C#N)cc2)cc1,i,i,i,22,i
O=C1CCN(Cc2ccc(Br)cc2)CCN1CCO,i,i,i,29.2,nt
C#CCOC(=O)c1ccccc1C(=O)N(CC)CC,103.8,i,i,i,i
C[C@@H]1CN([C@H](C)CO)C(=O)c2cc(NS(=O)(=O)c3cn(C)cn3)ccc2O[C@@H](C)CCCCO[C@H]1CN(C)S(=O)(=O)c1cccs1,nt,i,i,28,nt
SMILES,C2C12 statin,PGC1a acetyl inh,S100A4 MyoIIA,DENV2 CPE,SIRT5 block
CCC(=O)N1C[C@H]2[C@@H](c3ccccc31)[C@@H](CO)N2CC1CCCC1,i,i,i,i,16.2
CCS(=O)(=O)Nc1ccc2c(c1)C(=O)N(C)C[C@H](OC)[C@H](C)CN[C@H](C)CO2,i,nt,i,21,i
Cc1nc(C(=O)NC2CCOCC2)sc1C1(C)CC(c2ccccc2)=NO1 (stereo unspecified),i,i,i,i,nt
OCC#CCSc1nnc(-c2ccncc2)o1,nt,i,nt,nt,nt
CC(C)(C)c1ccc(C#C[C@@H]2C=C[C@H]3OC(=O)CC/C=C/CCC(=O)OC[C@H]3O2)cc1,nt,nt,i,i,nt
O=c1cc(-c2cccc(F)c2)[nH]c2ccccc12,i,nt,i,36,i
COc1ccc(S(=O)(=O)Nc2ccc3c(c2)C(=O)N([C@H](C)CO)C[C@H](C)[C@@H](CN(C)Cc2ccc4c(c2)OCO4)OCCCC[C@@H](C)O3)cc1,i,i,i,23,i
O=C(Cc1ccccn1)N[C@@H]1CC[C@@H](CCNS(=O)(=O)c2cccc(F)c2)O[C@H]1CO,i,i,132,i,i
CCOC(=O)c1sc(NC(=O)c2ccncc2)c(C#N)c1C,nt,nt,i,43,i
CCC(=O)N1[C@H](CN(CC)C(C)=O)[C@@H](c2ccc(-c3ccccc3)cc2)[C@@H]1CO,i,i,nt,nt,nt
CC(=O)NC[C@H]1[C@H](c2ccc(-c3cccnc3)cc2)[C@@H](CO)N1C(=O)C1CC1,i,i,i,i,i
Fc1ccc(NC(=S)Nc2ccc(F)c(Cl)c2)cc1Cl,69,i,nt,nt,nt
COc1ccc(S(=O)(=O)Nc2ccc3c(c2)C(=O)N([C@H](C)CO)C[C@@H](C)[C@@H](CN(C)Cc2ccc(-c4ccccc4)cc2)O3)cc1,nt,i,i,i,i
COc1ccc2c3c([nH]c2c1)[C@@H](CO)N(Cc1ccncc1)CC31CCN(C(=O)Cc2ccncc2)CC1,nt,nt,i,i,nt
O=c1ccn(C2CC(O)C(COC(c3ccccc3)(c3ccccc3)c3ccccc3)O2)c(=O)[nH]1 (stereo unspecified),nt,nt,i,47.5,i
CO[C@H]1CN(C)C(=O)c2cc(NC(=O)c3ccc(-c4ccccc4)cc3)ccc2OC[C@@H](C)NC[C@@H]1C,i,i,i,i,103.1
C/C(=N\NC(=O)CNc1ccccc1Cl)C(C)(C)C,72,i,nt,nt,nt
Cc1ccc(S(=O)(=O)N[C@H]2CC[C@@H](CCn3cc(C(C)C)nn3)O[C@H]2CO)cc1,i,i,i,i,25
COc1ccc(CC(=O)Nc2cc(C)on2)cc1,137,i,nt,nt,nt
O=C(CCN1CCCCC1)NCC[C@H]1CC[C@H](NC(=O)C2CCC2)[C@@H](CO)O1,i,i,i,23,i
C[C@@H]1CN([C@H](C)CO)C(=O)c2cc(NC(=O)Nc3ccccc3)ccc2O[C@H]1CN(C)C(=O)Nc1ccc(C(F)(F)F)cc1,i,i,i,i,i
O=S(=O)(NC[C@@H]1N[C@H](CO)[C@@H]1c1ccc(C2=CCCC2)cc1)c1ccccc1,i,i,i,i,i
Cc1cccc(S(=O)(=O)N(C)C[C@H]2OCc3cn(nn3)CCCC(=O)N([C@@H](C)CO)C[C@@H]2C)c1,i,i,i,47!,i
C[C@@H]1CN([C@@H](C)CO)C(=O)c2cc(Br)cnc2O[C@@H]1CN(C)Cc1ccncc1,i,i,i,i,i
c1ccc(CCc2nc(-c3ccc(-n4cccc4)cc3)no2)cc1,i,i,i,i,18
COc1ccccc1N1CCN(C2CCCN(C(=O)c3cccc(-c4ccco4)c3)C2)CC1 (stereo unspecified),i,i,i,44,i
Cc1cc(NC(=O)c2ccno2)no1,i,i,i,i,19
COc1ccc(NC(=O)N2CCCCN3[C@H](C2)[C@H](c2ccc(-c4ccccc4F)cc2)[C@@H]3CO)cc1,i,i,i,30,i
N#CC1CN(C(c2ccccc2)c2ccccc2)C1,106.9,i,i,i,i
